Laboratory results as given in ChEMBL document CHEMBL3085751, “Synthesis of some new pyrazole-based 1,3-thiazoles and 1,3,4-thiadiazoles as anticancer agents” (Eur J Med Chem, 2013).

How the values were obtained:
Format in all cases: functional, cell-based
MCF7 = test: Cytotoxicity against human MCF7 cells after 72 hrs by SRB assay; conditions: MCF7, 72 h
Outline: (§1)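 Cells kept as monolayers at 37 °C in 5% CO2 with 10% heat-inactivated FBS; A549 was grown in DMEM, HepG2 and MCF-7 in RPMI. Trypsinized cells were seeded at 1000-2000/well, left 24 h, then exposed 72 h to a range of concentrations. Cells were fixed with 10% TCA (1 h, 4 °C) and stained with 0.4% SRB in 1% acetic acid for 10 min. Dye was dissolved in Tris-HCl, OD read at 564 nm, and IC50 taken from %-viability dose-response curves.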

A549 = test: Cytotoxicity against human A549 cells after 72 hrs by SRB assay; conditions: A549, 72 h; outline: as §1
HepG2 = test: Cytotoxicity against human HepG2 cells after 72 hrs by SRB assay; conditions: HepG2, 72 h; outline: as §1

Row | SMILES | IC50 (MCF7) [µM] | IC50 (A549) [µM] | IC50 (HepG2) [µM]
1 | Cc1c(-c2csc(/N=c3\sc(-c4ccccc4)nn3-c3ccccc3)n2)c(=O)n(-c2ccccc2)n1C | > 100 | > 100 | > 100
2 | CC(=O)c1nn(-c2ccccc2)/c(=N/c2nc(-c3c(C)n(C)n(-c4ccccc4)c3=O)cs2)s1 | > 100 | > 100 | 67.1
3 | Cc1ccc(/C=C2\S/C(=N\c3nc(-c4c(C)n(C)n(-c5ccccc5)c4=O)cs3)N(c3ccccc3)C2=O)cc1 | > 100 | > 100 | > 100
4 | Cc1c(-c2csc(/N=C3\SCC(=O)N3c3ccccc3)n2)c(=O)n(-c2ccccc2)n1C | > 100 | > 100 | 70.5
5 | Cc1c(-c2csc(NC(=S)Nc3ccccc3)n2)c(=O)n(-c2ccccc2)n1C | 10.1 | 7.74 | 8.35
6 | COc1ccc(-n2nc(C(C)=O)s/c2=N\c2nc(-c3c(C)n(C)n(-c4ccccc4)c3=O)cs2)cc1 | 64.5 | 26.5 | 41.2
7 | CC(=O)c1nn(-c2ccc(Cl)cc2)/c(=N/c2nc(-c3c(C)n(C)n(-c4ccccc4)c3=O)cs2)s1 | > 100 | > 100 | > 100
8 | Cc1c(-c2csc(/N=C3\S/C(=C\c4ccccc4)C(=O)N3c3ccccc3)n2)c(=O)n(-c2ccccc2)n1C | > 100 | > 100 | 63.4
9 | CCOC(=O)c1nn(-c2ccc(OC)cc2)/c(=N/c2nc(-c3c(C)n(C)n(-c4ccccc4)c3=O)cs2)s1 | 15.9 | 13.1 | 12.9
10 | COc1ccc(/C=C2\S/C(=N\c3nc(-c4c(C)n(C)n(-c5ccccc5)c4=O)cs3)N(c3ccccc3)C2=O)cc1 | 26.1 | 9.1 | 13.2
11 | COc1cccc2c1C(=O)c1c(O)c3c(c(O)c1C2=O)C[C@@](O)(C(=O)CO)C[C@@H]3O[C@H]1C[C@H](N)[C@H](O)[C@H](C)O1 [DOXORUBICIN] | – | 0.411 | 0.877
12 | Cc1c(-c2csc(/N=C3\S/C(=C\c4ccc(Cl)cc4)C(=O)N3c3ccccc3)n2)c(=O)n(-c2ccccc2)n1C | > 100 | > 100 | > 100
13 | CCOC(=O)c1nn(-c2ccc(C)cc2)/c(=N/c2nc(-c3c(C)n(C)n(-c4ccccc4)c3=O)cs2)s1 | > 100 | > 100 | > 100
14 | CCOC(=O)c1nn(-c2ccccc2)/c(=N/c2nc(-c3c(C)n(C)n(-c4ccccc4)c3=O)cs2)s1 | > 100 | > 100 | > 100
15 | CCOC(=O)c1nn(-c2ccc([N+](=O)[O-])cc2)/c(=N/c2nc(-c3c(C)n(C)n(-c4ccccc4)c3=O)cs2)s1 | 10 | 8.68 | 8.11
16 | Cc1c(-c2csc(/N=C3\S/C(=C\c4ccco4)C(=O)N3c3ccccc3)n2)c(=O)n(-c2ccccc2)n1C | 22.4 | 13.7 | 16.6
17 | Cc1c(-c2csc(/N=C3\S/C(=C\c4ccc(N(C)C)cc4)C(=O)N3c3ccccc3)n2)c(=O)n(-c2ccccc2)n1C | > 100 | > 100 | > 100
18 | CC(=O)c1nn(-c2ccc([N+](=O)[O-])cc2)/c(=N/c2nc(-c3c(C)n(C)n(-c4ccccc4)c3=O)cs2)s1 | > 100 | > 100 | > 100
19 | CCOC(=O)c1nn(-c2ccc(Cl)cc2)/c(=N/c2nc(-c3c(C)n(C)n(-c4ccccc4)c3=O)cs2)s1 | > 100 | > 100 | > 100
20 | CC(=O)c1nn(-c2ccc(C)cc2)/c(=N/c2nc(-c3c(C)n(C)n(-c4ccccc4)c3=O)cs2)s1 | 56.8 | 20.7 | 31.7
